Calls of active or inactive are those of the source. The rule behind the calls is not given here.
Legend:
[1] = biological target: Protein kinase C (PKC) (Homo sapiens) (UniProt O94806+P41743+P17252+P05129+Q05655+P05771+Q05513+Q02156+P24723+Q15139+Q04759); experiment: Activation of PKC in human Ramos cells assessed as PKD1 phosphorylation at S744/S748 at 10000 nM after 30 mins by Western blot analysis; format: cell-based
In short: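 Ramos cells in RPMI-1640 with 10% FBS and 1% L-glutamine, plated at 300,000 cells/ml, were exposed after 24 h to 0.01, 0.1, 1 and 10 μM compound for 30 min. Lysates were made in PBS with 0.5% Triton X-100 and sonicated. 7.5 μg protein was run on 10% Tris-glycine gels, blotted to nitrocellulose, probed overnight with phospho-specific primary antibodies and detected by ECL.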

Lipid bilayer = experiment: Binding affinity to NBD-PE embedded 9:1 DMPC/DMPG giant vesicle at 6.05 uM by FRET analysis
In short: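 Giant vesicles containing NBD-PE (100:1 phospholipid:fluorophore) were mixed with 6.05 μM compound from DMSO stock in Tris/sucrose/KCl buffer pH 7.4. NBD-PE emission was recorded after excitation at 330–370 nm, the indole excitation range. Triton addition served as the disruption control.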

[2] = Binding affinity to 9:1 DMPG/DMPC giant vesicle at 6.05 uM by fluorescence emission spectra analysis; conditions: in the assay text read “9:1 DMPC/DMPG” for “9:1 DMPG/DMPC”
In short: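 Intrinsic 1-methylindole emission of 6.05 μM compound in Tris/sucrose/KCl buffer pH 7.4 was recorded at 27°C while titrating with DMPC/DMPG giant vesicles (5–30 μL), with excitation at each compound's own wavelength. Vesicle light scattering was under 5% of the signal.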

[3] = biological target: Protein kinase C delta type (Homo sapiens) (UniProt Q05655); experiment: Activation of PKC-delta in HEK293 cells overexpressing RasGRP3 assessed as protein phosphorylation at S299 at 0.1 to 30 uM after 30 mins by Western blot analysis; format: cell-based
Sequence of Protein kinase C delta type (Homo sapiens) (Q05655 whole entry, looked up): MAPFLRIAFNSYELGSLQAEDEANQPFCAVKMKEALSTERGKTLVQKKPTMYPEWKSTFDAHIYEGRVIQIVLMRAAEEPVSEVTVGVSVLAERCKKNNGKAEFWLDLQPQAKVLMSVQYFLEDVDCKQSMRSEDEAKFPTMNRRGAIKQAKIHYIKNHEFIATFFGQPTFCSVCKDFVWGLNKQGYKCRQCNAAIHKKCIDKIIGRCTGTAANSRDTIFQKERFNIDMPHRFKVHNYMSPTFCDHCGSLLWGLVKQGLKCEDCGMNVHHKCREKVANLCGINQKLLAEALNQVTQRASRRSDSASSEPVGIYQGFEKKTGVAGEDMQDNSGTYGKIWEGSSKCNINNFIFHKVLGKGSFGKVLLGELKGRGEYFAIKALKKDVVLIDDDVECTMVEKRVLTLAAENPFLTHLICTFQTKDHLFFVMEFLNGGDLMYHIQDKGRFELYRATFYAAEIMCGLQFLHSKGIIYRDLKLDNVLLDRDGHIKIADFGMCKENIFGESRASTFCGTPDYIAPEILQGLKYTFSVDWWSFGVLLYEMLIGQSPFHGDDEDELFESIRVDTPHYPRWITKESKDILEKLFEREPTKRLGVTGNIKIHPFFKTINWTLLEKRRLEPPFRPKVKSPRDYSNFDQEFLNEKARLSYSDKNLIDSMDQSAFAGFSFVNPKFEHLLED

[4] = biological target: T1, Ras guanyl-releasing protein 3 (Homo sapiens) (UniProt Q8IV61); experiment: Activation of RasGRP3 (unknown origin) overexpressed in HEK293 cells assessed as ERK1/2 phosphorylation at 1 to 10 uM after 30 mins by Western blot analysis; format: cell-based
T1 sequence (whole entry): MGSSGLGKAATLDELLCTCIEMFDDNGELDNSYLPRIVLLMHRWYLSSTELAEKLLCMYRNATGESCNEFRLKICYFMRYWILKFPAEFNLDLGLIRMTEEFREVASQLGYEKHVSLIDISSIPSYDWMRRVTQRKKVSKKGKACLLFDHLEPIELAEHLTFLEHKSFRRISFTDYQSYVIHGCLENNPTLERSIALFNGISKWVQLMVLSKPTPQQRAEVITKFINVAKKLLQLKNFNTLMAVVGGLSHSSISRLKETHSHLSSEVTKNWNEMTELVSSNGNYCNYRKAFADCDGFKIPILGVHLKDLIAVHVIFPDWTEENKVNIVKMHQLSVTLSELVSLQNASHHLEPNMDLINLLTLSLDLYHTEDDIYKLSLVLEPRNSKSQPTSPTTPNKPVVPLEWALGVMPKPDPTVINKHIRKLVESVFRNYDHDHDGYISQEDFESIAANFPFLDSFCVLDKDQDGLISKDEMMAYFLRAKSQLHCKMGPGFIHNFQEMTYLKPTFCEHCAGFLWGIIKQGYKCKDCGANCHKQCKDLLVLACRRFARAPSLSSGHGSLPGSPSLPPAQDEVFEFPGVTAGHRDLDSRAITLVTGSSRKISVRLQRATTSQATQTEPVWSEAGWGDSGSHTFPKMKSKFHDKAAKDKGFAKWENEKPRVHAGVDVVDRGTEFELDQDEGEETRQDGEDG

[5] = biological target: Protein kinase C alpha type (Homo sapiens, UniProt P17252); experiment: Binding affinity to recombinant human GFP-tagged PKC-alpha expressed in CHOK1 cells assessed as induction of protein translocation from plasma membrane to internal membrane at 10000 nM after 2 to 5 mins by confocal microscopic analysis; format: cell-based; conditions: CHO-K1
In short: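 CHO-K1 cells were transiently transfected with human GFP-PKCα and imaged live by confocal microscopy 24 h later (488 nm excitation, 500–530 nm emission) every 30 s for 30 min after 10 μM ligand. Membrane/cytoplasm intensity ratio from 4 μm2 regions was normalized to time 0. n = 3–6.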

Row | Compound | Activity [1] | Activity (Lipid bilayer) | Activity [2] | Activity [3] | Activity [4] | Activity [5]
1 | CCCC(CCC)C(=O)OCC1(CO)C/C(=C\c2ccc3c(ccn3C)c2)C(=O)O1 (stereo unspecified) | Active | Active | inactive | Active | – | –
2 | CCCC(CCC)C(=O)OCC1(CO)C/C(=C\c2cn(C)c3ccccc23)C(=O)O1 (stereo unspecified) | Active | inactive | inactive | Active | Active | –
3 | CCCC(CCC)C(=O)OCC1(CO)C/C(=C\c2ccc3ccn(C)c3c2)C(=O)O1 (stereo unspecified) | Active | Active | Active | Active | – | Active

Second part, the compound after the results:

Row | Activity [1] | Activity (Lipid bilayer) | Activity [2] | Activity [3] | Activity [4] | Activity [5] | Compound
4 | Active | – | Active | Active | – | – | CCCC(CCC)C(=O)OCC1(CO)C/C(=C\c2cccc3c2ccn3C)C(=O)O1 (stereo unspecified)
5 | Active | Active | inactive | Active | – | – | CCCC(CCC)C(=O)OCC1(CO)C/C(=C\c2cccc3ccn(C)c23)C(=O)O1 (stereo unspecified)

From ChEMBL document CHEMBL3286272, “Synthesis, biological, and biophysical studies of DAG-indololactones designed as selective activators of RasGRP” (Bioorg Med Chem, 2014)
